# Most compounds without a hit are left out; they make up all but 2.1% or so of the library.
# CHRM5 agonist: agonists of human muscarinic M5 receptor (CHRM5) | P08912 | CHO-K1 hM5 cells, Fluo-8 calcium fluorescence; 0% DMSO wells, 100% maximal acetylcholine response | activation, % at 3 µM | 0.19% of 360,000 active | AID 624037;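 active means activation above the run's mean over test compounds plus 3 SD, cut at about 23% in these data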;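 further: signal is peak over basal fluorescence ratio across the kinetic read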
# Target sequence (P08912 whole entry, looked up): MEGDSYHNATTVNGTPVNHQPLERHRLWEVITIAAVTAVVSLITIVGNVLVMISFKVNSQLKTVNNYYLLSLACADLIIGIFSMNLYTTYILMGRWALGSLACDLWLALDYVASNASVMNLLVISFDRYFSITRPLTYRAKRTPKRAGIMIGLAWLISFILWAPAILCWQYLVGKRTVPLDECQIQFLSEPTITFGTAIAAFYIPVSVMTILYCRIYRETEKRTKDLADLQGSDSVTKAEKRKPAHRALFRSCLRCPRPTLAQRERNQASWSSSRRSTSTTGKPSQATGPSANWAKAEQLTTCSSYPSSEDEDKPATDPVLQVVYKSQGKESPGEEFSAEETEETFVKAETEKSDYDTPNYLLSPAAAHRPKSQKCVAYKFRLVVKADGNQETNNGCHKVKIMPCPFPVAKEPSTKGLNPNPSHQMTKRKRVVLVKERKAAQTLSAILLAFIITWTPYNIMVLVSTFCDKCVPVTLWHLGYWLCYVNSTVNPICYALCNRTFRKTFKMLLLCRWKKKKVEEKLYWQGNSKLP
# M1 ag: agonists of human M1 muscarinic receptor | activation, % at 3 µM | 0.33% of 360,000 active | P11229 | CHO-K1 hM1, Fluo-8 calcium fluorescence, agonist mode; 0% DMSO, 100% acetylcholine EC100;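 active means activation above the run's mean compound activation plus 3 SD, cut at about 16% in these data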;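 further: peak over basal fluorescence ratio within a 140 s kinetic read after compound addition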
# M5 antag: antagonists of human muscarinic M5 receptor (CHRM5); inhibition, % at 3 µM; CHO-hM5 cells, Fluo-8 calcium fluorescence, ACh EC80; 0.59% of 360,000 active; P08912;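 active means inhibition above a per-plate cutoff, the mean of that plate's test compounds plus 3 SD, cut at about 27% in these data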
# M5 PAM: CHRM5 positive allosteric modulation; P08912; CHO-K1 hM5, Fluo-8 calcium, ACh EC20 PAM; 0% = ACh EC20, 100% = ACh EC100; activation, % at 3 µM; 0.3% of 360,000 active;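 active means activation above the run cutoff, the mean activation of all test compounds plus 3 SD, cut at about 18% in these data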
#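 System: CHO-K1 hM5 cells. Reagent: acetylcholine, EC20 level. Compound dosing: single dose, 3 µM nominal final test concentration. Timing: Post-acetylcholine fluorescence recording 140 s. Detection: Fluo-8 calcium fluorescence. Read-out: % activation, ACh-normalized. Benchmarks: ACh EC20 and EC100 wells. Repeats: singlicate, one well per test compound.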
# M1 antag: antagonists of human M1 muscarinic receptor; P11229; CHO-K1 hM1, Fluo-8 calcium fluorescence, ACh EC80 antagonist; inhibition, % at 3 µM; 1.3% of 360,000 active; AID 588852;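 active means percent inhibition above its own plate's cutoff, namely the mean of that plate's compound wells plus 3 SD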;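 further: peak over basal fluorescence ratio during 140 s after agonist addition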
# CHRM1 PAM: human CHRM1 positive allosteric modulation | P11229 | CHO-K1 hM1, Fluo-8 calcium fluorescence, ACh EC20; 0% = ACh EC20, 100% = maximal ACh | activation, % at 3 µM | 0.088% of 360,000 active | AID 588819; in the data active means activation above about 19%, passing the limit was not always enough
# A number is an active result; - = inactive; . = not tested or not shown.
SMILES,CHRM5 agonist,M1 ag,M5 antag,M5 PAM,M1 antag,CHRM1 PAM
Cc1ccccc1OCCC(=O)OCC(=O)c1c(N)n(CC(C)C)c(=O)n(C)c1=O,-,-,34,-,38,-
COc1cccc(Nc2nc(NCCO)nc(N3CCCC3)n2)c1,-,-,-,-,-,-
CN(Cc1ccc(OC(F)F)cc1)C(=O)c1cccc(S(=O)(=O)N2CCN(Cc3ccccc3)CC2)c1,-,-,-,-,33,-
CCN(CC)S(=O)(=O)c1cccc(N2CC(O)=C(c3ccccc3)C2=N)c1,-,-,-,-,-,-
CCOC(=O)N(C)[C@H]1C[C@H]2c3[nH]c4ccccc4c3CCN2C[C@H]1[C@H](C)O,-,-,-,-,-,-
C=CCN(c1ccc(C(=O)N2CCN(c3ccc(F)cc3)CC2)cc1)S(C)(=O)=O,-,-,42,-,-,-
O=C(NCc1ccc(F)cc1)C1CCCN(S(=O)(=O)c2cccc3nonc23)C1 (configuration not stated),-,-,-,20,-,-
CC1CCN(CCCNC(=O)C2CCC(CNS(=O)(=O)c3cccc4nsnc34)CC2)CC1 (configuration not stated),-,-,-,-,65.0,-
COc1ccc(Cc2n[nH]c(=S)n2Cc2ccccc2)cc1Cl,-,-,-,-,-,-
OC(C#CCN1CCCC1)(c1ccccc1)c1cccc(F)c1 (configuration not stated),-,-,98,-,101,-
C[C@H](CO)N1C[C@H](C)[C@@H](CN(C)S(=O)(=O)c2ccccc2)Oc2ccc(NC(=O)CCN3CCOCC3)cc2C1=O,-,-,-,-,35,-
CC(=O)c1ccc(NC(=S)N(CCCN(C)C)Cc2ccccc2)cc1,-,-,-,-,44,-
O=C(CC1NC2CCCCC2NC1=O)Nc1cccc(C(F)(F)F)c1 (configuration not stated),-,-,-,-,-,-
Cc1cc(N2CCOCC2)nc(NCc2ccccc2)n1,-,-,-,-,-,-
CCOc1cc(S(=O)(=O)NCc2ccncc2)ccc1Cl,-,-,60,-,-,-
Cc1ccc(/C=N/NC(=O)CSc2nc3ccccc3n2Cc2ccc(Cl)cc2)o1,-,-,-,-,-,-
Cc1c(C(=O)NCc2ccc3c(c2)OCO3)oc2ccc(S(=O)(=O)N3CCCC3)cc12,-,-,-,-,-,-
CCCCC[C@H](C)N1C[C@H](COCc2ccccc2)Oc2cc(N3CCC[C@H]3C(N)=O)ccc2S1(=O)=O,-,.,-,-,.,.
CCN1CCN(c2ncnc3scc(-c4ccc(OC)cc4)c23)CC1,-,-,-,-,-,-
O=C(NCc1ccccc1)C1=C[C@@H](c2coc3ccccc3c2=O)C[C@@H](OCCCCO)O1,-,-,28,-,-,-
O=S(=O)(NC1CCCCCCC1)c1ccc(F)cc1,-,-,-,-,-,-
Cc1oc(-c2ccccc2Cl)nc1CS(=O)CC(=O)NCc1ccc2c(c1)OCO2 (configuration not stated),-,-,-,22.7,-,-
CC(=O)Nc1cccc(OCC(O)Cn2c(C)nc3ccccc32)c1 (configuration not stated),-,-,-,-,-,-
CCC(C(=O)N1CCN(c2ncccn2)CC1)c1ccccc1 (configuration not stated),-,-,-,-,27.3,-
O=C1NN(c2ccccc2)C(=O)/C1=C/c1ccc(Sc2cccc3ccccc23)o1,-,-,-,-,-,-
SMILES,CHRM5 agonist,M1 ag,M5 antag,M5 PAM,M1 antag,CHRM1 PAM
O=C(c1ccc2c(c1)OCO2)C1CCCN(Cc2cc(F)ccc2-n2cccn2)C1 (configuration not stated),-,-,-,-,-,-
O=C(CCCN1C(=O)/C(=C/c2cccs2)SC1=S)Nc1cccc(O)c1,-,-,-,-,25,-
CC[C@@H](C)[C@@H]1CN([C@@H](C)CN2CCC[C@H]2CN2C(N)=NC[C@@H]2Cc2ccccc2)C(=N)N1CCCC1CCCC1,-,-,-,-,76.0,-
CC(=O)Nc1ccc(S(=O)(=O)N2CCC(C(=O)NCCC(=O)Nc3ccccc3)CC2)cc1,-,-,-,20,-,-
Cc1cc2oc(C(=O)Nc3nonc3C)c(C)c2cc1Cl,-,-,-,-,-,-
O=C1NCC(COc2ccc([N+](=O)[O-])cc2)O1 (configuration not stated),-,-,-,-,-,-
Nc1ccc2ccc(O)cc2c1,-,-,-,-,-,-
Cc1cc(NC(=O)CS(=O)(=O)c2ccc(F)cc2)no1,-,-,-,-,-,-
Cc1ccc(C(=O)OCC(=O)Nc2nc(-c3ccccc3)cs2)cc1NC(=O)c1ccco1,-,-,-,-,-,-
O=c1/c(=C\c2ccc(O)cc2)sc2nc(-c3ccccc3)c(-c3ccccc3)n12,-,-,-,-,-,-
COCc1cc(CN2CCCC(C(=O)c3cccc(C(F)(F)F)c3)C2)ccc1OC (configuration not stated),-,-,-,-,43,-
Cc1csc(NC(=O)/C=C/c2ccco2)n1,-,-,-,-,-,-
O=C1CNC(=O)/C1=C\N1CCCCC1,-,-,-,-,-,-
Cc1ccc(NC(=O)CN2C(=O)S/C(=C\c3cc(C)n(C)c3C)C2=O)cc1,-,-,-,-,41,-
CC(=O)c1cccc(NC(=O)NN2CCN(C)CC2)c1,-,-,-,-,-,-
CCOC(=O)C1CCCN(Cc2ccc(OCC)cc2)C1 (configuration not stated),-,31,-,-,-,-
CCCCN(C)C(=O)C1CCN(Cc2ccc(OCc3ccccc3)cc2)CC1,-,-,-,-,41,-
Cc1ccc(S(=O)(=O)N2CCC[C@H]2C(=O)NCc2ccccc2Cl)cc1,-,-,-,-,-,-
COc1ccc(NC(=O)CN(C)CC(=O)Nc2sc3c(c2C#N)CCC3)cc1,-,-,-,-,34,-
CCOC(=O)COc1ccc(S(=O)(=O)NCc2ccncc2)cc1,-,-,-,-,19,-
O=C(CCCOC(=O)c1ccc(O)cc1O)c1ccc(Br)cc1,-,-,-,-,19,-
Cc1c(C(=O)N2CCN(S(=O)(=O)c3ccccc3F)CC2)oc2c(Cl)cccc12,-,16.1,-,-,-,-

# From PubChem BioAssay
